The source of these data is ChEMBL document CHEMBL4229483, “Synthesis and evaluation of an orally available "Y"-shaped biaryl peroxisome proliferator-activated receptor δ agonist” (Bioorg Med Chem, 2018).

pEC50, pIC50: −log10 of the molar value. Where only a bound is given, the exact number is not on record here.

The target in data set [1] is T1, Peroxisome proliferator-activated receptor alpha (Homo sapiens, UniProt Q07869).
T1 sequence (Q07869 whole entry): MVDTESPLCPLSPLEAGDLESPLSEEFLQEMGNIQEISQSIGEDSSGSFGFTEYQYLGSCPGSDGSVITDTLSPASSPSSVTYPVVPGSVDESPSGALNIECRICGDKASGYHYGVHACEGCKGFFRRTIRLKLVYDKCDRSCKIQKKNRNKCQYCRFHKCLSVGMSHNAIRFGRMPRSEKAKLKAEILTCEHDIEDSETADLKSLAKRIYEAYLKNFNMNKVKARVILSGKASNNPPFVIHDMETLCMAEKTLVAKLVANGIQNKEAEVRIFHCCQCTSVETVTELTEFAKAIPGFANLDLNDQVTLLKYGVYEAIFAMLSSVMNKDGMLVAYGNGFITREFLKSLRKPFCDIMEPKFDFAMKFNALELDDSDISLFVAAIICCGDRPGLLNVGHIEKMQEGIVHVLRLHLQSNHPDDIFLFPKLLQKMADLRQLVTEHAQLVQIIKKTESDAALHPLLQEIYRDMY
Put plainly: Transactivation of human PPARalpha expressed in monkey CV-1 cells coexpressing TK-PPRE-Luc after 24 hrs by luciferase reporter gene assay. In kind it is cell-based. (In general: In a reporter assay the amount or activity of a reporter protein is the signal.)

Data set [2] has as its target T2, Peroxisome proliferator-activated receptor gamma (Homo sapiens, UniProt P37231).
T2 sequence (P37231 whole entry): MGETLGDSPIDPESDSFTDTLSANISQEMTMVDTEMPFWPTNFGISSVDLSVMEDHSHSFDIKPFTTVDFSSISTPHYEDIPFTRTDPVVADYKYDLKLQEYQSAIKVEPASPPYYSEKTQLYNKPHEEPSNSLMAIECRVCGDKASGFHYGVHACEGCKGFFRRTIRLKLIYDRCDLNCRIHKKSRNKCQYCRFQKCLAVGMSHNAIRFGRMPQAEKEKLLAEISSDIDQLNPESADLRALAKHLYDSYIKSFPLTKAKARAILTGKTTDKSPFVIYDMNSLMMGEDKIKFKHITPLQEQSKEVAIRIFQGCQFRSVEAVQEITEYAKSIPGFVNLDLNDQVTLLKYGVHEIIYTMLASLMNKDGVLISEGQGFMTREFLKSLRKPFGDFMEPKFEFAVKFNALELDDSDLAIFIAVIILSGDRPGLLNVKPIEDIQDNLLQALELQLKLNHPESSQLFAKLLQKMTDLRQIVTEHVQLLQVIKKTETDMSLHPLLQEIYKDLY
As to the kind of experiment: Transactivation of human PPARgamma expressed in monkey CV-1 cells coexpressing TK-PPRE-Luc after 24 hrs by luciferase reporter gene assay. In kind it is cell-based.

Data set [3] has as its target T3, CYP1A2 (Homo sapiens, UniProt P05177).
T3 sequence (P05177 whole entry): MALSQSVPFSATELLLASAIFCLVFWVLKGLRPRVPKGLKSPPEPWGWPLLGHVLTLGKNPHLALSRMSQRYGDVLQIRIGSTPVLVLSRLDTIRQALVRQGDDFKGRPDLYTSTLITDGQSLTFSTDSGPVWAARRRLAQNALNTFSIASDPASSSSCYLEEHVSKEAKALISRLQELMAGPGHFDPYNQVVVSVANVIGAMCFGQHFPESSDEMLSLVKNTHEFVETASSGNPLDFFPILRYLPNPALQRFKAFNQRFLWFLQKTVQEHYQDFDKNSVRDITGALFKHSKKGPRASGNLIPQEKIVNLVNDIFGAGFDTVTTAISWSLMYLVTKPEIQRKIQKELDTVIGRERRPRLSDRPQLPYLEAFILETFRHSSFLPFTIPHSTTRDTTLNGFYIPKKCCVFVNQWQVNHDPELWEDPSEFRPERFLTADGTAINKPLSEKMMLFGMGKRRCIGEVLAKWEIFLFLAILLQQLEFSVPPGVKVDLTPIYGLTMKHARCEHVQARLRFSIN
Put plainly: Inhibition of phenacetin O-deethylase activity of CYP1A2 in human liver microsomes at 10 uM preincubated for 5 mins followed by NADPH addition measured after 15 mins by LC-MS/MS analysis. The settings on record: probe phenacetin (O-deethylation). The data set is classed as ADME. The method, boiled down:
(§1)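 Compound incubated with liver microsomes and isotype-specific CYP substrates for 15 min. Activity expressed as percent inhibition relative to incubation without compound. Values are means of duplicates.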

Data set [4] concerns the target CYP2C9 (Homo sapiens, UniProt P11712). Put plainly: Inhibition of tolbutamide 4-hydroxylase activity of CYP2C9 in human liver microsomes at 10 uM preincubated for 5 mins followed by NADPH addition measured after 15 mins by LC-MS/MS analysis. The data set is classed as ADME. Particulars: probe tolbutamide (4-hydroxylation). A digest of the protocol: as §1
A general note: Liver microsomes are a subcellular fraction often used to study metabolism.

In data set [5] the target is CYP2C19 (Homo sapiens, UniProt P33261). As to the kind of experiment: Inhibition of S-mephenytoin 4-hydroxylase activity of CYP2C19 in human liver microsomes at 10 uM preincubated for 5 mins followed by NADPH addition measured after 15 mins by LC-MS/MS analysis. The data set is classed as ADME. Particulars: probe S-mephenytoin (4-hydroxylation). The method, boiled down: as §1

In data set [6] the target is CYP2D6 (Homo sapiens, UniProt P10635). As to the kind of experiment: Inhibition of dextromethorphan O-demethylase activity of CYP2D6 in human liver microsomes at 10 uM preincubated for 5 mins followed by NADPH addition measured after 15 mins by LC-MS/MS analysis. The data set is classed as ADME. Particulars: probe dextromethorphan (O-demethylation). A digest of the protocol: as §1

The target in data set [7] is CYP3A4 (Homo sapiens, UniProt P08684). As to the kind of experiment: Inhibition of midazolam 1'-hydroxylase activity of CYP3A4 in human liver microsomes at 10 uM preincubated for 5 mins followed by NADPH addition measured after 15 mins by LC-MS/MS analysis. The data set is classed as ADME. Particulars: probe midazolam (1'-hydroxylation). The method, boiled down:
as §1

Data set [8] in a line: Metabolic stability in human liver microsomes assessed as parent compound remaining at 1 uM after 30 mins in presence of NADPH by LC-MS/MS analysis. The data set is classed as ADME, microsome. Particulars: read-out: Stability. A digest of the protocol:
(§2)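 Compound incubated with liver microsomes for 30 min. Percentage of parent remaining quantified by LC-MS/MS. Means of duplicate determinations.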

Data set [9] is described as follows: Metabolic stability in dog liver microsomes assessed as parent compound remaining at 1 uM after 30 mins in presence of NADPH by LC-MS/MS analysis. The settings on record: read-out: Stability. The data set is classed as ADME, Canis lupus familiaris, microsome. A digest of the protocol: as §2
The nature of data set [10]: Metabolic stability in rat liver microsomes assessed as parent compound remaining at 1 uM after 30 mins in presence of NADPH by LC-MS/MS analysis. Particulars: read-out: Stability. The data set is classed as ADME, microsome. A digest of the protocol: as §2
Data set [11] in a line: Metabolic stability in mouse liver microsomes assessed as parent compound remaining at 1 uM after 30 mins in presence of NADPH by LC-MS/MS analysis. In kind it is ADME, microsome. The settings on record: read-out: Stability. The method, boiled down:
as §2

A short description of data set [12]: Permeability of the compound at 10 uM at pH 7.4 after 5 hrs by PAMPA. The data set is classed as ADME. The settings on record: read-out: permeability. The method, boiled down:
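PAMPA. Effective permeability calculated after 5 h. Values are the mean of four determinations.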
On the technique in general: PAMPA measures passive passage across an artificial lipid membrane.

The target of data set [13] is Voltage-gated inwardly rectifying potassium channel KCNH2 (Homo sapiens, UniProt Q12809). Put plainly: Inhibition of human ERG after 4 hrs by fluorescence polarization assay. A digest of the protocol:
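hERG channel binding measured by a fluorescence polarization (Predictor) assay. IC50 obtained by four-parameter non-linear regression.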

The nature of data set [14]: Total AUC in Sprague-Dawley rat at 1 mg/kg, iv by LC-MS/MS analysis. In kind it is ADME, organism-based. Also noted: dose 1 mg/kg, route intravenous, time AUCmax. Particulars: in vivo. A digest of the protocol:
(§3)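 Rats (n = 4) given 1 mg/kg iv. Vehicle: ethanol 10%, DMSO 10%, Cremophor EL 10%, water 50%, PEG400 30%. Parameters calculated from composite mean plasma concentration–time data, reported as mean ± SD.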

The nature of data set [15]: Clearance in Sprague-Dawley rat at 1 mg/kg, iv by LC-MS/MS analysis. The data set is classed as ADME, organism-based. The settings on record: in vivo. A digest of the protocol:
as §3

A short description of data set [16]: Volume of distribution at steady state in Sprague-Dawley rat at 1 mg/kg, iv by LC-MS/MS analysis. The data set is classed as ADME, organism-based. The settings on record: in vivo, read-out: Vdss. A digest of the protocol: as §3
Data set [17] can be described thus: Half life in Sprague-Dawley rat at 1 mg/kg, iv by LC-MS/MS analysis. The data set is classed as ADME, organism-based. Particulars: in vivo. The method, boiled down: as §3
A short description of data set [18]: Cmax in Sprague-Dawley rat at 10 mg/kg, po by LC-MS/MS analysis. In kind it is ADME, organism-based. Also noted: dose 10 mg/kg, route oral. Particulars: in vivo. The method, boiled down: (§4)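 Formulation: ethanol 10%, DMSO 10%, Cremophor EL 10%, […], PEG400 30%. PK parameters taken from composite mean plasma concentration–time profiles, given as mean ± SD.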

Data set [19] can be described thus: Tmax in Sprague-Dawley rat at 10 mg/kg, po by LC-MS/MS analysis. The data set is classed as ADME, organism-based. The settings on record: in vivo. The method, boiled down:
as §4

Data set [20] in a line: Total AUC in Sprague-Dawley rat at 10 mg/kg, po by LC-MS/MS analysis. In kind it is ADME, organism-based. Details: dose 10 mg/kg, route oral, time AUCmax. The settings on record: in vivo. A digest of the protocol:
as §4

The nature of data set [21]: Oral bioavailability in Sprague-Dawley rat at 10 mg/kg by LC-MS/MS analysis. In kind it is ADME, organism-based. The settings on record: in vivo. The method, boiled down: as §4

Sequence of Voltage-gated inwardly rectifying potassium channel KCNH2 (Q12809 whole entry): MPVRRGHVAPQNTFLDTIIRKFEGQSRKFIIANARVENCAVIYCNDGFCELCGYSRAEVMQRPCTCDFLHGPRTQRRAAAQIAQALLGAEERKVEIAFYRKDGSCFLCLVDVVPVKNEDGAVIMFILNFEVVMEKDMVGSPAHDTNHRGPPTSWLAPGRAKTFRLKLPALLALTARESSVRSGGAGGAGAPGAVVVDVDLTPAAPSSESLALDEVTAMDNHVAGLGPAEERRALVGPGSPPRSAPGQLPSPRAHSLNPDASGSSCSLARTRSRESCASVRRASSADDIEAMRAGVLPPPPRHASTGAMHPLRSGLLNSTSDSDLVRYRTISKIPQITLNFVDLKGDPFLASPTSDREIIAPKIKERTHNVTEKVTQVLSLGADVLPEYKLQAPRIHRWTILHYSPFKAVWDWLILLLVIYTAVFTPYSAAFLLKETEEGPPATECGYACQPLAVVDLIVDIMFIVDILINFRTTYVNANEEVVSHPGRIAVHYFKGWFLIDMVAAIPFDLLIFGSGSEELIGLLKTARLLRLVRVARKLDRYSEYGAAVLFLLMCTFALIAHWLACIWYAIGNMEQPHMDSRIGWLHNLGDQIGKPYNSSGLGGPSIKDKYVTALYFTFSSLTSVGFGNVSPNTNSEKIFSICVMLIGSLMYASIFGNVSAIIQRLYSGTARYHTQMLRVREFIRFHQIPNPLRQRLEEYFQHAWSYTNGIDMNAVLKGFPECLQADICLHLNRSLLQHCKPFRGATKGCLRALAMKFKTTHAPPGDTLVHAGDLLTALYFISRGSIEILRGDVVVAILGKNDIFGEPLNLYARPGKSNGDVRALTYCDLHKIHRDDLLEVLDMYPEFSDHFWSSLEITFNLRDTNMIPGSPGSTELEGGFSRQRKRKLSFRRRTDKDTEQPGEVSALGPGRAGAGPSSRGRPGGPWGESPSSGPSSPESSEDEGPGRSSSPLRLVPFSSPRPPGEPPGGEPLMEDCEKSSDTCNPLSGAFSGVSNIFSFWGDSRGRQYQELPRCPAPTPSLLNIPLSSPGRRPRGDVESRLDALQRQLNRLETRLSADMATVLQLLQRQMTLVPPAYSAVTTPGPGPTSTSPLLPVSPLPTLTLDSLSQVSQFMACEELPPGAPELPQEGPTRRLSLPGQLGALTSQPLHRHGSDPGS
Sequence of CYP2C9 (P11712 whole entry): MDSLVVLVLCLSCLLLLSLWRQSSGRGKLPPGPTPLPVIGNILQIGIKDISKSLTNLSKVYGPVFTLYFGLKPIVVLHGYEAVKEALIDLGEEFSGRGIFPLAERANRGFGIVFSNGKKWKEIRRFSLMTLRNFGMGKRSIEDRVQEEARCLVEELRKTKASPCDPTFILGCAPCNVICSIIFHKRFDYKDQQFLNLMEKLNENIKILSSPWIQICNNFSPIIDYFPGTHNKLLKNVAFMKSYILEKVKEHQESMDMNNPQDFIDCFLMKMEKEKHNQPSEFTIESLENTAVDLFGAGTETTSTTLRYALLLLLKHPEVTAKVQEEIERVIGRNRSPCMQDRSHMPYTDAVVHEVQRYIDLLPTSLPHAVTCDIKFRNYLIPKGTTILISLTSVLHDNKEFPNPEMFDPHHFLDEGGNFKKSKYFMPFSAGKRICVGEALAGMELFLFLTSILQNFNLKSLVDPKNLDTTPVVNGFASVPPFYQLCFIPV
Sequence of CYP2D6 (P10635 whole entry): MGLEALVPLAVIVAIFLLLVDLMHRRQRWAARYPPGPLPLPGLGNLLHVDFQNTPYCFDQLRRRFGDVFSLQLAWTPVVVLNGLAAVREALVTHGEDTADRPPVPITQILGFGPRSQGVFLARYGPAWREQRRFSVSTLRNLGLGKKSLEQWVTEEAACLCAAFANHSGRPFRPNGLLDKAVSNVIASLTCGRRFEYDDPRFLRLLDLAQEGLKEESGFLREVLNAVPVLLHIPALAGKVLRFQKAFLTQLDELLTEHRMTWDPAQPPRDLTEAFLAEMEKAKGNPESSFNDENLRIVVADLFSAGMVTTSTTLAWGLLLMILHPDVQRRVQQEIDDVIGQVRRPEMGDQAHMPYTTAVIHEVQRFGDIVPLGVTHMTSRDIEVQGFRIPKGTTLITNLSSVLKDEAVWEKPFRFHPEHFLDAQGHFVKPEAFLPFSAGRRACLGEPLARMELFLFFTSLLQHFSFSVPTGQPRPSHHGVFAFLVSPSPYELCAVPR
Sequence of CYP2C19 (P33261 whole entry): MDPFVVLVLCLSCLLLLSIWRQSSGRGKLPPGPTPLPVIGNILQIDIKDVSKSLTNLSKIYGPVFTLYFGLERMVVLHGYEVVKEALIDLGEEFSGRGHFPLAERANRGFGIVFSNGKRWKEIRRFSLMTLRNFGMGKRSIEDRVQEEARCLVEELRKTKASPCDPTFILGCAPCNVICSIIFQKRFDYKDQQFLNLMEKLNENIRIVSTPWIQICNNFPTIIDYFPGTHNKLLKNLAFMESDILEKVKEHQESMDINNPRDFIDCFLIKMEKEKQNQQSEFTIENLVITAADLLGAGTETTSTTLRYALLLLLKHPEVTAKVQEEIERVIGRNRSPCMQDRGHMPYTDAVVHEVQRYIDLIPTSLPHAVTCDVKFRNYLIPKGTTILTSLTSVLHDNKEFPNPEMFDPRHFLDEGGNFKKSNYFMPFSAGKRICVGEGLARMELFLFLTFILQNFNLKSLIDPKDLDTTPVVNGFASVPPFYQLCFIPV
Sequence of CYP3A4 (P08684 whole entry): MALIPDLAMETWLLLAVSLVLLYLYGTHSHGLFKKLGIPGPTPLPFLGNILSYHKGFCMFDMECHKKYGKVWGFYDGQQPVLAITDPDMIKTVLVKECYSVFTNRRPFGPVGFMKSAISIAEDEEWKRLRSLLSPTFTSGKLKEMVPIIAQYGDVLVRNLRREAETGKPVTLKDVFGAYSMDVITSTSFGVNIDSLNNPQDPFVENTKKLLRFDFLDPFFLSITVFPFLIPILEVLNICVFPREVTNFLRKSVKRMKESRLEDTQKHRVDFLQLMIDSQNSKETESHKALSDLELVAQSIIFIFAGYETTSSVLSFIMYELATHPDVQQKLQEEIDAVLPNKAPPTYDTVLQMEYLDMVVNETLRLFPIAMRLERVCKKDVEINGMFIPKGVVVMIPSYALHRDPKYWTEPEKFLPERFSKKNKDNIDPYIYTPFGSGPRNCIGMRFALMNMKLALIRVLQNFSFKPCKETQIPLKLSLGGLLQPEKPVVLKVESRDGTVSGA

Turning to `Cc1cc(SC(Cc2ccccc2)c2ccc(-c3ccc(C(F)(F)F)cc3)cc2)ccc1OCC(=O)O` (stereo unspecified), the negative logarithm of the EC50 (pEC50) in data set [1] and in [2] was < 5.00 in each case. Besides, the inhibition (as a rule, the change of the read-out against control, counted positive when it falls) at 0.25 h, 10 µM in [3] came to 1.5%; in [4], 35.5%; in data set [5] it was 4.3%; in [6] it was 0%; in data set [7], 7.3%. In addition, the remaining at 0.5 h, 1 µM in data set [8] was 99.8%; in [9] it was > 100%; in data set [10] it was > 100%; in data set [11], > 100%. In addition, in data set [12], the Papp at 5 h, 10 µM was 9.54 ×10⁻⁶ cm/s. In addition, the pIC50 (as a rule, the IC50 on a negative log10 scale, so that one unit is a factor of ten) in [13] was < 5.00. The AUC (commonly concentration integrated over time) in [14] stood at 3830 ng·h/mL; in data set [20], 12500 ng·h/mL. In addition, in [15], the clearance (commonly the rate of elimination divided by the concentration) stood at 4 mL/min/kg. The Vd in data set [16] is 1 L/kg. The half-life (as a rule, how long it takes for the measured level to halve) in data set [17] was 3.6 h. In data set [18], the Cmax (commonly the maximum level reached in the sampled fluid or tissue) was determined as 2320 ng/mL. The time of peak concentration (Tmax) (as a rule, the time at which the peak concentration occurs) in data set [19] came to 4.5 h. Moreover, the bioavailability – broadly, dose-corrected exposure relative to a reference, in per cent – in data set [21] turned out to be 32.6%.
